ChEMBL document CHEMBL1949636, “Optimization of phenylacetic acid derivatives for balanced CRTH2 and DP dual antagonists” (Bioorg Med Chem Lett, 2012)
pIC50: −log10 of the molar value.

Target: T1, Prostaglandin D2 receptor (Homo sapiens, UniProt Q13258)
T1 sequence (Q13258 whole entry): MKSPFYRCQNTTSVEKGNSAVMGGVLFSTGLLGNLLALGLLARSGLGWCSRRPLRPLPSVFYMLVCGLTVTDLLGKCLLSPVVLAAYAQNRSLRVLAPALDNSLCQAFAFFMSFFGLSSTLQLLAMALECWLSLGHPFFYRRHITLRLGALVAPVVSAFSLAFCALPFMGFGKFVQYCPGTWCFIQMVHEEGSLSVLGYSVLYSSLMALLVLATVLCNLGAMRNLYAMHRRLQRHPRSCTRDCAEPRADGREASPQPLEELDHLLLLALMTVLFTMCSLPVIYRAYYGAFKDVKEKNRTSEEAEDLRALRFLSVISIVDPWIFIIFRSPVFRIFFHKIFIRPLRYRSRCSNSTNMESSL
Experiment: Displacement of [3H]PGD2 from human DP receptor expressed in HEK293 cells by scintillation counting in presence of 0.5% BSA
Format: cell-based
Method in brief: (§1)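 Radioligand binding to intact HEK 293 cells stably expressing human CRTH2 or DP. Cells incubated with [3H]-PGD2 and increasing compound concentrations in binding buffer containing 0.5% BSA. After washing, bound [3H]-PGD2 counted by scintillation. […] Mean of three experiments; standard deviation 30%.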

| Compound | pIC50 |
| --- | --- |
| CCCCNC(=O)c1ccc(Oc2ccc3c(c2)OCC3CC(=O)O)c(NS(=O)(=O)c2ccc(Cl)cc2Cl)c1 (stereo not drawn) | 6.82 |
| CCc1nc(-c2ccc(Oc3ccc(CC(=O)O)cc3OC)c(NS(=O)(=O)c3ccc(Cl)cc3Cl)c2)n[nH]1 | 7.82 |
| CCCc1nc(-c2ccc(Oc3ccc(CC(=O)O)cc3OC)c(NS(=O)(=O)c3ccc(Cl)cc3Cl)c2)n[nH]1 | 8.00 |
| CCCCNC(=O)c1ccc(Sc2ccc(CC(=O)O)cc2)c(NS(=O)(=O)c2ccc(Cl)cc2Cl)c1 | 6.20 |
| CCCc1cc(-c2ccc(Oc3ccc(CC(=O)O)cc3OC)c(NS(=O)(=O)c3ccc(Cl)cc3Cl)c2)n[nH]1 | 8.40 |
| CCCc1nc(-c2ccc(Oc3ccc(CC(=O)O)cc3OC)c(NS(=O)(=O)c3ccc(Cl)cc3Cl)c2)c[nH]1 | 8.00 |
| CCCCNC(=O)c1ccc(S(=O)(=O)c2ccc(CC(=O)O)cc2)c(NS(=O)(=O)c2ccc(Cl)cc2Cl)c1 | < 5.00 |
| CCCCNC(=O)c1ccc(Oc2ccc(CC(=O)O)nc2)c(NS(=O)(=O)c2ccc(Cl)cc2Cl)c1 | 6.64 |
| CCCCNC(=O)c1ccc(Oc2ccc3c(ccn3CC(=O)O)c2)c(NS(=O)(=O)c2ccc(Cl)cc2Cl)c1 | 7.54 |
| CCCCNC(=O)c1ccc(Oc2ccc(CC(=O)O)cn2)c(NS(=O)(=O)c2ccc(Cl)cc2Cl)c1 | 6.32 |
| CCCCNC(=O)c1ccc(Cc2ccc(CC(=O)O)cc2OC)c(NS(=O)(=O)c2ccc(Cl)cc2Cl)c1 | 8.22 |
| CCc1noc(-c2ccc(Oc3ccc(CC(=O)O)cc3OC)c(NS(=O)(=O)c3ccc(Cl)cc3Cl)c2)n1 | 7.64 |
| CCCCNC(=O)c1ccc([S+]([O-])c2ccc(CC(=O)O)cc2)c(NS(=O)(=O)c2ccc(Cl)cc2Cl)c1 (stereo not drawn) | < 5.00 |
| CCCCNC(=O)c1ccc(Oc2ccc3c(CC(=O)O)coc3c2)c(NS(=O)(=O)c2ccc(Cl)cc2Cl)c1 | 8.30 |
| CCCCNC(=O)c1ccc(Oc2ccc3c(CC(=O)O)c[nH]c3c2)c(NS(=O)(=O)c2ccc(Cl)cc2Cl)c1 | 7.08 |

Target: T2, Prostaglandin D2 receptor (Homo sapiens) (UniProt Q13258)
T2 sequence (whole entry): T1 sequence (Q13258 whole entry)
Experiment: Antagonist activity at DP receptor in PGD2-stimulated human platelets in 80% whole blood assessed as inhibition of IBMX-stimulated cAMP production preincubated for 30 mins prior PGD2 stimulation measured after 60 mins by immunoassay
Format: functional, tissue-based
Method in brief: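 IBMX added to human whole blood at 1 mM final. Treated blood incubated with antagonist 30 min at 37 °C, then transferred to PGD2 at various concentrations for 60 min at 37 °C. Blood lysed and cAMP measured by direct immunoassay. PGD2-stimulated cAMP curves fitted with a Hill model.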

| Compound | Kb [nM] |
| --- | --- |
| CCCc1cc(-c2ccc(Oc3ccc(CC(=O)O)cc3OC)c(NS(=O)(=O)c3ccc(Cl)cc3Cl)c2)n[nH]1 | 5 |
| CCCc1nc(-c2ccc(Oc3ccc(CC(=O)O)cc3OC)c(NS(=O)(=O)c3ccc(Cl)cc3Cl)c2)c[nH]1 | 50 |

Target: T3, Prostaglandin D2 receptor 2 (Homo sapiens, UniProt Q9Y5Y4)
T3 sequence (Q9Y5Y4 whole entry): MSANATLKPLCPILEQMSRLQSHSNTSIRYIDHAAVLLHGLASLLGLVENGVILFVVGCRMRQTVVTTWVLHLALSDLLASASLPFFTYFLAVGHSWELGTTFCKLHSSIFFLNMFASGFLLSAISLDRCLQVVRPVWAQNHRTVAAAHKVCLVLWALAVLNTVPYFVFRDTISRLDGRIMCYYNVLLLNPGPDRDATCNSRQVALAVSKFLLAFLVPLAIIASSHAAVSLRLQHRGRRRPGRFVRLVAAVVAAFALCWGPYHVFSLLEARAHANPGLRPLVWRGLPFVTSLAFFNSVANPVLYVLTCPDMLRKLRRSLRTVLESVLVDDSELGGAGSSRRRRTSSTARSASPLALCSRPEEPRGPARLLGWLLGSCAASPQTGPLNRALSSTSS
Experiment: Displacement of [3H]PGD2 from human CRTH2 receptor expressed in HEK293 cells by scintillation counting in presence of 0.5% BSA
Format: cell-based
Method in brief: as §1

| Compound | pIC50 |
| --- | --- |
| CCCCNC(=O)c1ccc(Oc2ccc3c(c2)OCC3CC(=O)O)c(NS(=O)(=O)c2ccc(Cl)cc2Cl)c1 (stereo not drawn) | 6.24 |
| CCc1nc(-c2ccc(Oc3ccc(CC(=O)O)cc3OC)c(NS(=O)(=O)c3ccc(Cl)cc3Cl)c2)n[nH]1 | 8.22 |
| CCCc1nc(-c2ccc(Oc3ccc(CC(=O)O)cc3OC)c(NS(=O)(=O)c3ccc(Cl)cc3Cl)c2)n[nH]1 | 8.40 |
| CCCCNC(=O)c1ccc(Sc2ccc(CC(=O)O)cc2)c(NS(=O)(=O)c2ccc(Cl)cc2Cl)c1 | 7.68 |
| CCCc1cc(-c2ccc(Oc3ccc(CC(=O)O)cc3OC)c(NS(=O)(=O)c3ccc(Cl)cc3Cl)c2)n[nH]1 | 8.70 |
| CCCc1nc(-c2ccc(Oc3ccc(CC(=O)O)cc3OC)c(NS(=O)(=O)c3ccc(Cl)cc3Cl)c2)c[nH]1 | 8.70 |
| CCCCNC(=O)c1ccc(S(=O)(=O)c2ccc(CC(=O)O)cc2)c(NS(=O)(=O)c2ccc(Cl)cc2Cl)c1 | 6.40 |
| CCCCNC(=O)c1ccc(Oc2ccc(CC(=O)O)nc2)c(NS(=O)(=O)c2ccc(Cl)cc2Cl)c1 | 8.00 |
| CCCCNC(=O)c1ccc(Oc2ccc3c(ccn3CC(=O)O)c2)c(NS(=O)(=O)c2ccc(Cl)cc2Cl)c1 | 8.70 |
| CCCCNC(=O)c1ccc(Oc2ccc(CC(=O)O)cn2)c(NS(=O)(=O)c2ccc(Cl)cc2Cl)c1 | 6.51 |
| CCCCNC(=O)c1ccc(Cc2ccc(CC(=O)O)cc2OC)c(NS(=O)(=O)c2ccc(Cl)cc2Cl)c1 | 8.70 |
| CCc1noc(-c2ccc(Oc3ccc(CC(=O)O)cc3OC)c(NS(=O)(=O)c3ccc(Cl)cc3Cl)c2)n1 | 6.11 |
| CCCCNC(=O)c1ccc([S+]([O-])c2ccc(CC(=O)O)cc2)c(NS(=O)(=O)c2ccc(Cl)cc2Cl)c1 (stereo not drawn) | 6.18 |
| CCCCNC(=O)c1ccc(Oc2ccc3c(CC(=O)O)coc3c2)c(NS(=O)(=O)c2ccc(Cl)cc2Cl)c1 | 8.30 |
| CCCCNC(=O)c1ccc(Oc2ccc3c(CC(=O)O)c[nH]c3c2)c(NS(=O)(=O)c2ccc(Cl)cc2Cl)c1 | 8.52 |

Target: T1, Prostaglandin D2 receptor
Experiment: Displacement of [3H]PGD2 from human DP receptor expressed in HEK293 cells by scintillation counting in presence of 50% plasma
Format: cell-based
Method in brief: (§2)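 Whole-cell [3H]-PGD2 binding on HEK 293 cells stably expressing human CRTH2 or DP, run in binding buffer containing 50% human plasma. Test compound added at increasing concentrations. Cells washed, and remaining bound radioligand measured by scintillation counting. Mean of three experiments; standard deviation 30%.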

| Compound | pIC50 |
| --- | --- |
| CCCc1cc(-c2ccc(Oc3ccc(CC(=O)O)cc3OC)c(NS(=O)(=O)c3ccc(Cl)cc3Cl)c2)n[nH]1 | 7.34 |
| CCCc1nc(-c2ccc(Oc3ccc(CC(=O)O)cc3OC)c(NS(=O)(=O)c3ccc(Cl)cc3Cl)c2)c[nH]1 | 6.96 |

Target: T3, Prostaglandin D2 receptor 2
Experiment: Displacement of [3H]PGD2 from human CRTH2 receptor expressed in HEK293 cells by scintillation counting in presence of 50% plasma
Format: cell-based
Method in brief: as §2

| Compound | pIC50 |
| --- | --- |
| CCCc1cc(-c2ccc(Oc3ccc(CC(=O)O)cc3OC)c(NS(=O)(=O)c3ccc(Cl)cc3Cl)c2)n[nH]1 | 8.10 |
| CCCc1nc(-c2ccc(Oc3ccc(CC(=O)O)cc3OC)c(NS(=O)(=O)c3ccc(Cl)cc3Cl)c2)c[nH]1 | 7.70 |

Target: T4, Prostaglandin D2 receptor 2 (Homo sapiens) (UniProt Q9Y5Y4)
T4 sequence (whole entry): T3 sequence (Q9Y5Y4 whole entry)
Experiment: Antagonist activity at CRTH2 receptor in human eosinophol assessed as inhibition of PGD2-induced eosinophol shape change preincubated for 10 mins prior PGD2 stimulation measured after 10 mins by FACS flow cytometry
Format: functional
Method in brief: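 Granulocytes enriched from normal donor peripheral blood by density-gradient centrifugation; erythrocytes removed by ACK lysis. Cells pre-incubated 10 min at room temperature with antagonist or vehicle (0.05% DMSO), then stimulated with PGD2 (600–0.003 nM, 1:3 dilution) 10 min at 37 °C. Fixed in 1% final paraformaldehyde. Eosinophils gated as FL2-positive; geometric mean forward scatter used to derive IC50.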

| Compound | Kb [nM] |
| --- | --- |
| CCCc1cc(-c2ccc(Oc3ccc(CC(=O)O)cc3OC)c(NS(=O)(=O)c3ccc(Cl)cc3Cl)c2)n[nH]1 | 0.084 |
| CCCc1nc(-c2ccc(Oc3ccc(CC(=O)O)cc3OC)c(NS(=O)(=O)c3ccc(Cl)cc3Cl)c2)c[nH]1 | 0.18 |
